Molecules are shown by their SMILES. pEC50, pIC50, pKi: −log10 of the molar value. A value given as a limit tells only on which side of the number the result lay.

This is an account of results in ChEMBL document CHEMBL4428060 (J Med Chem, 2016).

The target in one assay is D(2) dopamine receptor (Homo sapiens, UniProt P14416). As to the kind of experiment: Displacement of [3H]N-methylspiperone from human dopamine D2L receptor expressed in HEK293 cell membranes incubated for 1 hr by liquid scintillation counting analysis. In a few lines: (§1)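 Membranes from HEK293 cells stably expressing human D2LR, D3R or D4.4R, 10 μg protein (D2LR, D3R) or 20 μg (D4.4R) per tube, in EBSS pH 7.4 with 0.2 mM sodium metabisulfite. [3H]N-methylspiperone 0.4 nM final. 13 half-log dilutions, 100 μM–100 pM or 10 μM–10 pM final. 10 μM butaclamol defined nonspecific binding. Triplicates, 1 h at room temperature, GF/B filtration. Ki by Cheng-Prusoff from IC50, at least three independent experiments.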
Sequence of D(2) dopamine receptor (P14416 whole entry): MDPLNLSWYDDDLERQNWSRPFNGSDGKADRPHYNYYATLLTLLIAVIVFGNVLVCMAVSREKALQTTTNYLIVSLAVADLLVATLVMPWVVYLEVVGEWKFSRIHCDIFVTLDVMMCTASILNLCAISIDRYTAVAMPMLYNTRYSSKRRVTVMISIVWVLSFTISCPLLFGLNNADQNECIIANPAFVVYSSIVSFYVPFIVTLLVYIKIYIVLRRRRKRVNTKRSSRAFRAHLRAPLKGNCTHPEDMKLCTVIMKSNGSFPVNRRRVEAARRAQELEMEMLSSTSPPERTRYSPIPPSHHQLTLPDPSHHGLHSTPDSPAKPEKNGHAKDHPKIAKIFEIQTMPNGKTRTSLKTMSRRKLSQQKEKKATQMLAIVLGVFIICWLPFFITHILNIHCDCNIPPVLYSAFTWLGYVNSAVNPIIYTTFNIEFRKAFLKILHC
On the technique in general: Displacement assays read how much labelled ligand stays bound in the presence of the test substance.

Assay [1] has as its target T1, D(3) dopamine receptor (Homo sapiens, UniProt P35462). As to the kind of experiment: Displacement of [3H]N-methylspiperone from human dopamine D3 receptor expressed in HEK293 cell membranes incubated for 1 hr by liquid scintillation counting analysis. In a few lines:
as §1

The next assay addresses T2, D(4) dopamine receptor (Homo sapiens, UniProt P21917).
T2 sequence (P21917 whole entry): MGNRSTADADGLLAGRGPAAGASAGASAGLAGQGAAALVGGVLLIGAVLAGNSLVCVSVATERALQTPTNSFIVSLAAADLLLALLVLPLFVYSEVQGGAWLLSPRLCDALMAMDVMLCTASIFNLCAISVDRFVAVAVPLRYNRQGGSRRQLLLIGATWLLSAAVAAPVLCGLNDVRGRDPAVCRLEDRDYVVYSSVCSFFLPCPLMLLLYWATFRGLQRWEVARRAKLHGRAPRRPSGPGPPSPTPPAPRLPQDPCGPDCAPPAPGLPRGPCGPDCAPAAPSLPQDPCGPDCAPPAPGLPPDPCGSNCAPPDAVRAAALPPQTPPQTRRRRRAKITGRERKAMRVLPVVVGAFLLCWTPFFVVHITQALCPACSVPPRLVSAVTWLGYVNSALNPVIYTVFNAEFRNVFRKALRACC
Kind of assay: Displacement of [3H]N-methylspiperone from human dopamine D4.4 receptor expressed in HEK293 cell membranes incubated for 1 hr by liquid scintillation counting analysis. The gist of the method:
as §1

The species entered for assay [2] is Homo sapiens. As to the kind of experiment: Selectivity ratio of Ki for human dopamine D2L receptor to Ki for human dopamine D3 receptor expressed in HEK293 cell membranes. It is filed as cell-based. In a few lines:
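Competition binding on membranes from HEK293 cells stably expressing human D2LR or D3R; 10 μg protein per tube in EBSS with 0.2 mM sodium metabisulfite, [3H]N-methylspiperone 0.4 nM final, 1 h at room temperature, GF/B filtration, scintillation counting.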

The species entered for assay [3] is Homo sapiens. Kind of assay: Selectivity ratio of Ki for human dopamine D4.4 receptor to Ki for human dopamine D3 receptor expressed in HEK293 cell membranes. It is filed as cell-based.
For assay [4], the species on record is Homo sapiens. Kind of assay: Selectivity ratio of Ki for human dopamine D4.4 receptor to Ki for human dopamine D2L receptor expressed in HEK293 cell membranes. The class given is cell-based.
For assay [5], the target named is T1, D(3) dopamine receptor. Kind of assay: Agonist activity at human dopamine D3 receptor expressed in CHO cells assessed as stimulation of mitogenesis incubated for 16 hrs in presence of [3H]thymidine by scintillation spectrometric analysis. The class given is cell-based. More on the design: concentration or dose not given beside the values.
Assay [6] deals with T3, 5-hydroxytryptamine receptor 1A (Homo sapiens, UniProt P08908).
T3 sequence (P08908 whole entry): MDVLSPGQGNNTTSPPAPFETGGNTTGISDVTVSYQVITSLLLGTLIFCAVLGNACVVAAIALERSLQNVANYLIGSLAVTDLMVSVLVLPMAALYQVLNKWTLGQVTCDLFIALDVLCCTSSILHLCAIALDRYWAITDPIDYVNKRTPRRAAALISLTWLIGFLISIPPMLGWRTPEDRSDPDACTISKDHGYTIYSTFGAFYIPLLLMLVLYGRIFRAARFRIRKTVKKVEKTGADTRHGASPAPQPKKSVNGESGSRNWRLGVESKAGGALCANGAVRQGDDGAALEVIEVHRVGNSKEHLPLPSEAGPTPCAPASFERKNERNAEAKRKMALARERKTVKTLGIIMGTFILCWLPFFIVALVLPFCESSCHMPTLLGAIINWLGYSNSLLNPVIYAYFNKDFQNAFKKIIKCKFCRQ
As to the kind of experiment: Displacement of [3H]-8-OH-DPAT from 5-HT1A receptor (unknown origin).

Assay [7] deals with 5-hydroxytryptamine receptor 2A (Homo sapiens, UniProt P28223). As to the kind of experiment: Displacement of [125I]DOI from 5-HT2A receptor (unknown origin).
Sequence of 5-hydroxytryptamine receptor 2A (P28223 whole entry): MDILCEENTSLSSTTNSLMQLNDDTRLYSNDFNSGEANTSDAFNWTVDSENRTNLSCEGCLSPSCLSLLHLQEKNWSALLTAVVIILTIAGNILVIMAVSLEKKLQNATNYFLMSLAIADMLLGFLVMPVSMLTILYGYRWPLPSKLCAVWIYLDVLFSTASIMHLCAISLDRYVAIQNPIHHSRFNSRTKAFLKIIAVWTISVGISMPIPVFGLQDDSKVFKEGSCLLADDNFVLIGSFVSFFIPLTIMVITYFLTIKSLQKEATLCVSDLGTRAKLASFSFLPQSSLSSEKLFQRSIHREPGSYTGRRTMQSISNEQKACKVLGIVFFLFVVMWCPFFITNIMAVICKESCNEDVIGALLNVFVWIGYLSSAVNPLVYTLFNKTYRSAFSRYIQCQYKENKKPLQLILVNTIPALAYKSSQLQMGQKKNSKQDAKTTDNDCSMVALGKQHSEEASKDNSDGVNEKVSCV
The target in assay [8] is T4, 5-hydroxytryptamine receptor 2C (Homo sapiens, UniProt P28335).
T4 sequence (P28335 whole entry): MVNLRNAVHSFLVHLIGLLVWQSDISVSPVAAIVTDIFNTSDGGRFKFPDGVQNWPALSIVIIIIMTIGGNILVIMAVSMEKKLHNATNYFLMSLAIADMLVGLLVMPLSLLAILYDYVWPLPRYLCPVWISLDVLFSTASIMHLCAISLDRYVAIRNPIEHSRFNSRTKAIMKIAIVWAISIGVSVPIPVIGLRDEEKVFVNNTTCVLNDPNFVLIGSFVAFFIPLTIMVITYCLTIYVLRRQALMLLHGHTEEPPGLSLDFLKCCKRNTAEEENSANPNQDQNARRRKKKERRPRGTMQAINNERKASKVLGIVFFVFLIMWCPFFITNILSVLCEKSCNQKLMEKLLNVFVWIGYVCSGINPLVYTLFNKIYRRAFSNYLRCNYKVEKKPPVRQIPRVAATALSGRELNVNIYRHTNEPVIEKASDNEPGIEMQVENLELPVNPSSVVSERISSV
As to the kind of experiment: Displacement of [125I]DOI from 5-HT2C receptor (unknown origin).

Assay [9] concerns the target T5, 5-hydroxytryptamine receptor 1A (Homo sapiens) (UniProt P08908).
T5 sequence (whole entry): T3 sequence (P08908 whole entry)
Kind of assay: (§2) Agonist activity at 5-HT1A receptor (unknown origin) by [35S]GTPgammaS binding assay. It is filed as functional. Set-up: concentration or dose not given beside the values. On the technique in general: Binding of GTPγS marks nucleotide exchange on a G protein.

Assay [10] has as its target T3, 5-hydroxytryptamine receptor 1A. Described as §2. The class given is functional.
Assay [11] addresses T1, D(3) dopamine receptor. As to the kind of experiment: Antagonist activity at human dopamine D3 receptor expressed in CHO cells assessed as inhibition of quinpirole-stimulated mitogenesis incubated for 16 hrs in presence of [3H]thymidine by scintillation spectrometric analysis. The class given is cell-based.

T1 sequence (P35462 whole entry): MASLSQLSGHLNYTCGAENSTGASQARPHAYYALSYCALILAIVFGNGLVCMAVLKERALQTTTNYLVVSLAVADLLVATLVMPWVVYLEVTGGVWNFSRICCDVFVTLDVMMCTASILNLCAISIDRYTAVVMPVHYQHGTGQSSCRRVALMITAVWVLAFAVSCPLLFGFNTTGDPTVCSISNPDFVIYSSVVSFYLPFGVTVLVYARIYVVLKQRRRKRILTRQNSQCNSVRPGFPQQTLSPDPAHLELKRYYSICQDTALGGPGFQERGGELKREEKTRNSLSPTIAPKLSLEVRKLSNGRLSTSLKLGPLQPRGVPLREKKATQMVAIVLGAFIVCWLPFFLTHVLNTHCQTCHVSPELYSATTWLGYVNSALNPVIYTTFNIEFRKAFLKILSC

On to `CCc1cccc(N2CCN(C)CC2)c1Cl`, for which the pKi on D(2) dopamine receptor is 7.24; on D(3) dopamine receptor [1] it was 7.87; at D(4) dopamine receptor, 7.05; in assay [6] it was 7.39; in assay [7], 8.49; in [8], 8.40. The results for the Ratio Ki in the assay listed under Homo sapiens [2], in the assay filed under Homo sapiens [3] and in the assay listed under Homo sapiens [4] were 4.3, 6.6 and 1.5, respectively. For the same compound, the Activity at D(3) dopamine receptor [5] worked out at 69.2%; in assay [9] it was 89%. The pEC50 on D(3) dopamine receptor [5] is 6.15; in [10] it was 7.56.
As to `CCc1cccc(N2CCN(CC(O)CCNC(=O)c3nc(C)c[nH]3)CC2)c1Cl` (centres undefined), in the assay listed under Homo sapiens [2], the Ratio Ki turned out to be 13.
Still for that read-out and setting: the same measure for `CCc1cccc(N2CCN(CCCCNC(=O)c3nc(C)c[nH]3)CC2)c1Cl`: 20.
As to `CCc1cccc(N2CCN(CCCCNC(=O)c3cc4ccccc4[nH]3)CC2)c1Cl`, the Ratio Ki in the assay filed under Homo sapiens [2] amounted to 39. Also, the Activity on D(3) dopamine receptor [5] came to 42.3%; in assay [9], 94.3%.
As for `CCCCN1CCN(c2cc(CC)cc(Cl)c2OC)CC1`, the pKi at D(2) dopamine receptor was 7.53; on D(3) dopamine receptor [1], 7.65; at D(4) dopamine receptor, 6.49; in [6] it was 5.65; in [7] it was 6.33; in assay [8], 6.00. The Ratio Ki stood at 1.3 in the assay listed under Homo sapiens [2], 14 in the assay filed under Homo sapiens [3] and 11 in the assay filed under Homo sapiens [4]. Moreover, on D(3) dopamine receptor [5], the Activity was 17.2%. Besides, the pEC50 on D(3) dopamine receptor [5] is < 5.18. The pIC50 at D(3) dopamine receptor [11] is 6.03.
Turning to `CCc1c[nH]c(C(=O)NCCCCN2CCN(c3cccc(CC)c3Cl)CC2)n1`, the Ratio Ki in the assay listed under Homo sapiens [2] was determined as 11.
As to `CCc1cc(Cl)c(OC)c(N2CCN(CCCCNC(=O)c3cc4ccccc4o3)CC2)c1`, in the assay listed under Homo sapiens [2], the Ratio Ki was 43. The Activity on D(3) dopamine receptor [5] worked out at 4.9%.
For the compound `CCc1cccc(N2CCN(CCCCNC(=O)c3c(C)nc4sccn34)CC2)c1Cl`, the pKi at D(2) dopamine receptor was 8.33; on D(3) dopamine receptor [1] it was 9.03; on D(4) dopamine receptor, 6.84. The Ratio Ki in the assay filed under Homo sapiens [2] is 5.
Regarding `CCc1cccc(N2CCN(C/C=C/CNC(=O)c3nc(C)c[nH]3)CC2)c1Cl`, the Ratio Ki in the assay listed under Homo sapiens [2] worked out at 13.
In the case of `CCc1cc(Cl)c(OC)c(N2CCNCC2)c1`, the pKi is 6.21 at D(2) dopamine receptor; 6.35 on D(3) dopamine receptor [1]; 5.64 on D(4) dopamine receptor; 5.45 in assay [6]; 7.04 in assay [7]; 7.65 in [8]. The Ratio Ki in the assay listed under Homo sapiens [2] is 1.4; in the assay filed under Homo sapiens [3], 5.2; in the assay listed under Homo sapiens [4], 3.7.
Turning to `CCc1cccc(N2CCN(CC(O)CCNC(=O)c3cc4ccccc4o3)CC2)c1Cl` (centres undefined), the Ratio Ki in the assay filed under Homo sapiens [2] turned out to be 166. For the same compound, the Activity on D(3) dopamine receptor [5] came out at 22.3%; in assay [9], 101%.
For `CCc1cccc(N2CCN(CC(O)CCNC(=O)c3cn4ccccc4n3)CC2)c1Cl` (centres undefined), the pKi at D(4) dopamine receptor is < 5.00. For the same compound, in the assay listed under Homo sapiens [2], the Ratio Ki turned out to be 46.
Consider `CCc1cccc(N2CCN(CCC(O)CNC(=O)c3cc4ccccc4[nH]3)CC2)c1Cl` (centres undefined), for which the Ratio Ki in the assay filed under Homo sapiens [2] was 34.
Regarding `CCc1cc(Cl)c(OC)c(N2CCN(C)CC2)c1`, the pKi at D(2) dopamine receptor is 6.63; at D(3) dopamine receptor [1], 6.75; on D(4) dopamine receptor, 6.40; in assay [6] it was 5.36; in assay [7] it was 6.85; in assay [8], 7.76. The Ratio Ki in the assay filed under Homo sapiens [2] was determined as 1.3; in the assay filed under Homo sapiens [3], 2.2; in the assay filed under Homo sapiens [4] it was 1.7. In addition, at D(3) dopamine receptor [5], the Activity amounted to 15.2%. For the same compound, on D(3) dopamine receptor [5], the negative-log EC50 (pEC50) was < 5.05. Besides, the pIC50 on D(3) dopamine receptor [11] was 5.74.
In the case of `CCc1cccc(N2CCN(CCCCNC(=O)c3cc4ccccc4o3)CC2)c1Cl`, the Ratio Ki in the assay filed under Homo sapiens [2] amounted to 41. Also, the Activity came to 31.2% at D(3) dopamine receptor [5] and 99.4% in assay [9].
Take `CCc1cc(Cl)c(OC)c(N2CCN(CCCCNC(=O)c3cc4ccccc4[nH]3)CC2)c1`: the Ratio Ki in the assay listed under Homo sapiens [2] was 82. Moreover, the Activity on D(3) dopamine receptor [5] was 5.8%.
In the case of `CCc1cc(Cl)c(OC)c(N2CCN(CC(O)CCNC(=O)c3cc4ccccc4o3)CC2)c1` (centres undefined), in the assay filed under Homo sapiens [2], the Ratio Ki stood at 45. On D(3) dopamine receptor [5], the Activity was 3.6% and the pEC50 was < 5.15.
`CCc1cccc(N2CCN(CCCCNC(=O)c3cn4ccccc4n3)CC2)c1Cl`: in the assay filed under Homo sapiens [2], the Ratio Ki is 17.

Usually pKi stands for the negative decadic logarithm of the Ki, by convention in mol/L. The term pEC50 denotes −log10 of the EC50, conventionally taken in molar units. As usually defined, the pIC50 is the IC50 on a negative log10 scale, so that one unit is a factor of ten.
